Here are results for 13 compounds from ChEMBL document CHEMBL1144502, “Synthesis and biological evaluation of imidazo[1,2-a]pyridine derivatives as novel PI3 kinase p110alpha inhibitors” (Bioorg Med Chem, 2007).

The target in data set [1] is Phosphatidylinositol 4,5-bisphosphate 3-kinase catalytic subunit alpha isoform (Bos taurus, UniProt P32871). Put plainly: Inhibition of GST-tagged bovine PI3K p110-alpha by SPA. The procedure, abridged: (§1)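 Radiometric SPA. Enzyme and compound (in DMSO) in 20 mM Tris-HCl pH 7.4, 160 mM NaCl, 2 mM DTT, 30 mM MgCl2, 0.4 mM EDTA, 0.4 mM EGTA. Stopped with wheat germ agglutinin-coated SPA beads in PBS, then centrifuged. IC50 is the mean of at least two determinations.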
Phosphatidylinositol 4,5-bisphosphate 3-kinase catalytic subunit alpha isoform, sequence (P32871 whole entry, canonical isoform): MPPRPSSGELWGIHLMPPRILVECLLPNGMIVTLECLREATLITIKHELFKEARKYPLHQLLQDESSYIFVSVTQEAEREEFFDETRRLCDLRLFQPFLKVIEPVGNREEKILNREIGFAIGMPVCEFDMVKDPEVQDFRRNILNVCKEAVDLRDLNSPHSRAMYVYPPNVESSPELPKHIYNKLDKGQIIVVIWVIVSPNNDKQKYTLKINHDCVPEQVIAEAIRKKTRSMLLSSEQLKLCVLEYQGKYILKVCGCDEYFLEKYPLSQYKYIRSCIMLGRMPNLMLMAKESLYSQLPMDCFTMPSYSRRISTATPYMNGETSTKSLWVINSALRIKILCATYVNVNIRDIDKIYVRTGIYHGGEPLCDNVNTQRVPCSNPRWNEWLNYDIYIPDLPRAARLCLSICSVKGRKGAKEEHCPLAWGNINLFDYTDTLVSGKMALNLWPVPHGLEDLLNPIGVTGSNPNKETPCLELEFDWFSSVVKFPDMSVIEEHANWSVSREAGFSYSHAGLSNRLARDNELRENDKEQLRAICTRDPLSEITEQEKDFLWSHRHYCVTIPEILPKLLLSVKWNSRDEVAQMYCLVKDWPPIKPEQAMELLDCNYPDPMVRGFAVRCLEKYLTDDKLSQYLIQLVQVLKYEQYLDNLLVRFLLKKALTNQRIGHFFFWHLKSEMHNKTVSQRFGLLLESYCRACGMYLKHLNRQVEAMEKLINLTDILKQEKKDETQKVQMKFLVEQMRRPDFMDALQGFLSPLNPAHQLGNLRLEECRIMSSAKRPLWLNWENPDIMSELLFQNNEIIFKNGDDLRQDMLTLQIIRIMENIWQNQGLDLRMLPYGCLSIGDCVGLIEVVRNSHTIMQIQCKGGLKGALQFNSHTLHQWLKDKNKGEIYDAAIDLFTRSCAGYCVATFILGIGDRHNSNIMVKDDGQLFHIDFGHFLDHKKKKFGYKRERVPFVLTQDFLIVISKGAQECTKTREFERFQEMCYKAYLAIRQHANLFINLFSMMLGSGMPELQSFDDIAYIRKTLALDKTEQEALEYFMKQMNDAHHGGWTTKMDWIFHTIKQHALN

In the next data set the test system is A375 (human). Put plainly: Antiproliferative activity against human A375 cells after 46 hrs. As to conditions: A375, 46 h.
Data set [2] has as its target Phosphatidylinositol 4-phosphate 3-kinase C2 domain-containing subunit beta (Homo sapiens, UniProt O00750). Put plainly: Inhibition of Glu-tagged PI3K C2-beta by SPA. The procedure, abridged: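 SPA as for the class I isoforms, but the PI3K C2β buffer is 20 mM Tris-HCl pH 7.4, 160 mM NaCl, 2 mM DTT, 5 mM MgCl2, 15 mM CaCl2, 0.4 mM EDTA. Run 120 min at room temperature. Captured on WGA-coated SPA beads. IC50 is the mean of at least two determinations.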

Data set [3] deals with HeLa. Put plainly: Suppression of tumor growth in BALB/c nu/nu mouse implanted with human HeLa cells at 25 mg/kg, ip after 2 weeks relative to control. The conditions noted are these: route intraperitoneal. In kind it is functional. The method in brief: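 HeLa xenografts in nude mice, five animals per group. Dosing began when tumours reached about 100 mm³. 25 mg/kg (as free base) given ip once daily for 2 weeks, suspended in 20% hydroxypropyl-β-cyclodextrin/saline; the vehicle group served as control. Tumour volume = 1/2 × (short diameter)² × (long diameter).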

Data set [4] can be described thus: Half life in ip dosed mouse. In kind it is ADME, organism-based. As to conditions: in vivo. The procedure, abridged:
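Mice dosed intraperitoneally. Plasma half-life determined by HPLC/MS/MS.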

Data set [5] concerns the target Phosphatidylinositol 4,5-bisphosphate 3-kinase catalytic subunit beta isoform (Homo sapiens, UniProt P42338). Put plainly: Inhibition of GST-tagged human PI3K p110-beta by SPA. The procedure, abridged: as §1
Data set [6] relates to HeLa. Kind of data set: Antiproliferative activity against human HeLa cells after 46 hrs. The format is functional, cell-based. The procedure, abridged: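 Serum-induced proliferation. Compound (1 µL) spotted into wells, then 1×10^4 cells added. After 46 h incubation, Alamar Blue added; fluorescence read 2 h later at ex 544/em 590 nm.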
Data set [7] deals with Phosphatidylinositol 4,5-bisphosphate 3-kinase catalytic subunit gamma isoform (Homo sapiens, UniProt P48736). Kind of data set: Inhibition of His-tagged PI3K p110gamma by SPA. The method in brief: as §1
Phosphatidylinositol 4,5-bisphosphate 3-kinase catalytic subunit gamma isoform, sequence (P48736 whole entry, canonical isoform): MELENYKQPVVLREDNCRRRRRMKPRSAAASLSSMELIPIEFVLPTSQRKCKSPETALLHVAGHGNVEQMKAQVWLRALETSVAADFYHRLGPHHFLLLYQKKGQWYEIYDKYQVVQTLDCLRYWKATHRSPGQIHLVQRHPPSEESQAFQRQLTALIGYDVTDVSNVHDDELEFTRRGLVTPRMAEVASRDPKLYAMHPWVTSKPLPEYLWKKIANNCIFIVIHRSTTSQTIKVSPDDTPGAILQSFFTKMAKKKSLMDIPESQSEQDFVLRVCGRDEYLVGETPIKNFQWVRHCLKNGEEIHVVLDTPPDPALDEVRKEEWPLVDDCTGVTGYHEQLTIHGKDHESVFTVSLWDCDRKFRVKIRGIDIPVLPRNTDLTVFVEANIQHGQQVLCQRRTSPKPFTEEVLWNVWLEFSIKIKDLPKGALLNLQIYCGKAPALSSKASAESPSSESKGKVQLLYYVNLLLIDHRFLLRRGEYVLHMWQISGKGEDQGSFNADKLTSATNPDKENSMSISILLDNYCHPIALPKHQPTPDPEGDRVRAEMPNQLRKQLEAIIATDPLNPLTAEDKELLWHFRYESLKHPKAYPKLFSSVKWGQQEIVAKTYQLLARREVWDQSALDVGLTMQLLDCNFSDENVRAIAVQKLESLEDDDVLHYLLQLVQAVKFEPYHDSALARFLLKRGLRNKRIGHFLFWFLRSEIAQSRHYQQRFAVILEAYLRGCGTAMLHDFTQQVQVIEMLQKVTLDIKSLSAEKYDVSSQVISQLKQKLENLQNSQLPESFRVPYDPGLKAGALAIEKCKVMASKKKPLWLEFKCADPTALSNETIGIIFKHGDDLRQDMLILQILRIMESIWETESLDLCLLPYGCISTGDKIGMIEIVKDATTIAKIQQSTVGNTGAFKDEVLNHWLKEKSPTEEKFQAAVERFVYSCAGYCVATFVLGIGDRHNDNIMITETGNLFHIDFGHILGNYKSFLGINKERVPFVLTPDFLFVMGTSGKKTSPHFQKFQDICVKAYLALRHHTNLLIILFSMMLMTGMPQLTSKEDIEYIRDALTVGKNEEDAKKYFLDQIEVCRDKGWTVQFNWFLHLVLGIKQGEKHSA

Molecules are shown by their SMILES. Some results are limits rather than exact numbers.

Phosphatidylinositol 4-phosphate 3-kinase C2 domain-containing subunit beta, sequence (O00750 whole entry, the tested form may be a part, canonical isoform): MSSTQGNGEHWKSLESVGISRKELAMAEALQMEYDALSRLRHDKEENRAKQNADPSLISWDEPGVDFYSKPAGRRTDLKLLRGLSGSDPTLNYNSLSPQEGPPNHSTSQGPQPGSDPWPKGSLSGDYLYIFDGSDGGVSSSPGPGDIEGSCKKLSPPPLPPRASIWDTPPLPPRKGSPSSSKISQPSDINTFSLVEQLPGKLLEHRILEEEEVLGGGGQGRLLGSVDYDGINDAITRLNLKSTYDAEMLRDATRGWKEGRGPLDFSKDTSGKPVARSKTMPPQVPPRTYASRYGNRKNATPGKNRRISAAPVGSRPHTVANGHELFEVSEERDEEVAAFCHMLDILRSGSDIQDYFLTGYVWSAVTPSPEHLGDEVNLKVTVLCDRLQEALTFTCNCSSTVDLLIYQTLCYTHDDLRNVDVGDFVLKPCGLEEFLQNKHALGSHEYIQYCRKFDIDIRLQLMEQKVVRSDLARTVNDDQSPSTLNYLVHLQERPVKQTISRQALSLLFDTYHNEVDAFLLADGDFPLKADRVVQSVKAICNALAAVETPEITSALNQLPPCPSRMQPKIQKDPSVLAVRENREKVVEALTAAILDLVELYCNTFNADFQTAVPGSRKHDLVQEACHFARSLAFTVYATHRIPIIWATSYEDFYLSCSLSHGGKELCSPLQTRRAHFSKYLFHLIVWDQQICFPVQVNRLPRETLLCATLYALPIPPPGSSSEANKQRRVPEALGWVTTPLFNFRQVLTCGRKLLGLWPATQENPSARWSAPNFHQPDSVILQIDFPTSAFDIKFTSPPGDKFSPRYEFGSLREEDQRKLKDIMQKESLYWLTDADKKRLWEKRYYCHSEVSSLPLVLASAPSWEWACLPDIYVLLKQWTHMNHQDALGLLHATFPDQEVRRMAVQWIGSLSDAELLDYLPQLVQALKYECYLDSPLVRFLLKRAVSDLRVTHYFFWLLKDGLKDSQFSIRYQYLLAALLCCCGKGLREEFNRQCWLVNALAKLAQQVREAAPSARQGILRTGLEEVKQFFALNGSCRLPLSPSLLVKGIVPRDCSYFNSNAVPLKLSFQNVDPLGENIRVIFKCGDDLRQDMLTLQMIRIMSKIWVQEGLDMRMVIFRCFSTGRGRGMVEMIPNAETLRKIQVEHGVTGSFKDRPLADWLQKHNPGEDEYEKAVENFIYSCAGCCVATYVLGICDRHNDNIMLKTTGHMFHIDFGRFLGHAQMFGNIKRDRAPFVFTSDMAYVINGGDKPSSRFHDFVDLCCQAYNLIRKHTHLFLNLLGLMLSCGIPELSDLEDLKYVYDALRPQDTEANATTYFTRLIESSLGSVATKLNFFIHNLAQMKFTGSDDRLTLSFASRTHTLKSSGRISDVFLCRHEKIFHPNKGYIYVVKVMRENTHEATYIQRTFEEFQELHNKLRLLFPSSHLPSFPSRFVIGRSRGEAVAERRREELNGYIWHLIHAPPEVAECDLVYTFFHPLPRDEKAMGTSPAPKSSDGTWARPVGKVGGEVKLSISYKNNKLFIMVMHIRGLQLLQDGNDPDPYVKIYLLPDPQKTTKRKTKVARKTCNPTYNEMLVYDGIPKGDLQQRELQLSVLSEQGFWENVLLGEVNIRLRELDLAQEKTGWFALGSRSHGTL
Phosphatidylinositol 4,5-bisphosphate 3-kinase catalytic subunit beta isoform, sequence (P42338 whole entry, canonical isoform): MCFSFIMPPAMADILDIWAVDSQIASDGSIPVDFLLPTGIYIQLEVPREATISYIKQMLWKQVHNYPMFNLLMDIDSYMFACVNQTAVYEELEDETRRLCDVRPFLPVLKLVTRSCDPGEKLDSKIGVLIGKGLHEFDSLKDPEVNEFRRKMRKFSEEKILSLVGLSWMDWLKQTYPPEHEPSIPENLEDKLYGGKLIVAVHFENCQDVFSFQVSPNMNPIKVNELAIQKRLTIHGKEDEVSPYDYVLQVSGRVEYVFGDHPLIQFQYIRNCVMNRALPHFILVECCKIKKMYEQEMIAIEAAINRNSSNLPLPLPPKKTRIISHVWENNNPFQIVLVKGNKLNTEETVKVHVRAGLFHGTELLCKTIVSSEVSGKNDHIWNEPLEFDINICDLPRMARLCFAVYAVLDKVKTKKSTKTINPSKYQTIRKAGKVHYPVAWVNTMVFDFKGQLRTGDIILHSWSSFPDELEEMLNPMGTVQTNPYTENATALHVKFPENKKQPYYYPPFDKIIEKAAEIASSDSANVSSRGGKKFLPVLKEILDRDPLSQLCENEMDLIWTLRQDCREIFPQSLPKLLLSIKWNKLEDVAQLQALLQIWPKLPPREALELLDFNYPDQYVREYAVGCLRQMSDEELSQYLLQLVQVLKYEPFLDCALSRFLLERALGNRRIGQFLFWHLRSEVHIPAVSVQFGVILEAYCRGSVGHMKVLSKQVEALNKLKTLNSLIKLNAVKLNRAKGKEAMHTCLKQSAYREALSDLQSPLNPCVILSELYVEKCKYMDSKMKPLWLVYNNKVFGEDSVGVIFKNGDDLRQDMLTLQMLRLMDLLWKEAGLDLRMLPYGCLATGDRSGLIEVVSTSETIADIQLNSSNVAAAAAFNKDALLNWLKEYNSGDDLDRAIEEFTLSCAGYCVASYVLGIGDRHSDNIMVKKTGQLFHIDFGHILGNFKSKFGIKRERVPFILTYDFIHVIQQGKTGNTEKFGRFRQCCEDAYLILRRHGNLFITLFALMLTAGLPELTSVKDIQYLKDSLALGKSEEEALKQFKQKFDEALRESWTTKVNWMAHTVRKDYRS

The term IC50 denotes the midpoint of a concentration-inhibition curve. As for `Cc1ccc([N+](=O)[O-])cc1S(=O)(=O)n1ccc(-c2cnc3ccc(Br)cn23)n1`, the IC50 turned out to be 1.8 nM in data set [1] and 170 nM with A375 (human).
In data set [1], `Cc1nc2ccc(Cl)cn2c1-c1ccn(S(=O)(=O)c2ccc(F)cc2)n1` showed an IC50 of 760 nM.
As for `Cc1ccc([N+](=O)[O-])cc1[S+]([O-])c1nc(-c2cnc3ccc(Cl)cn23)cs1` (centres undefined), the IC50 came to 31 nM in data set [1] and 270 nM with A375 (human).
The corresponding values for `Cc1ccc([N+](=O)[O-])cc1S(=O)(=O)n1ccc(-c2c(C)nc3ccc(Cl)cn23)n1` are 2.8 nM and 830 nM.
The matching figures for `O=[N+]([O-])c1ccc(CO)c([S+]([O-])c2nc(-c3cnc4ccc(Cl)cn34)cs2)c1` (centres undefined): 20 nM and 19000 nM.
The corresponding values for `Cc1ccc([N+](=O)[O-])cc1S(=O)(=O)n1ccc(-c2c(C)nc3ccc(Br)cn23)n1` are 3.1 nM and 730 nM.
In data set [1], `Cc1nc2ccc(Cl)cn2c1-c1ccn(S(=O)(=O)c2ccc([N+](=O)[O-])cc2)n1` returned a concentration for half-maximal inhibition (IC50) of over 30000 nM.
Take `Cc1ccc([N+](=O)[O-])cc1S(=O)(=O)n1ccc(-c2cnc3ccc(Cl)cn23)c1`: the half-maximal inhibitory concentration (IC50) in data set [1] is 100 nM; with A375 (human), 12000 nM.
The matching figures for `Cc1ccc([N+](=O)[O-])cc1Sc1nc(-c2cnc3ccc(Cl)cn23)cs1`: 82 nM and 3370 nM.
The matching figures for `Cc1nc2ccccn2c1-c1ccn(S(=O)(=O)c2ccc(F)cc2)n1`: 670 nM and 23000 nM.
On to `O=c1cc(N2CCOCC2)oc2c(-c3ccccc3)cccc12` [LY-294002], for which the half-maximal inhibitory concentration (IC50) in the data set with A375 (human) was found to be 8400 nM; in data set [2] it was 2100 nM.
What is called half-life is how long it takes for the measured level to halve. Lower therefore signals fast loss. For the compound `Cc1ccc([N+](=O)[O-])cc1S(=O)(=O)c1nc(-c2cnc3ccc(Cl)cn23)cs1.Cl`, the Activity in the data set with HeLa [3] stood at 37%. Further, the concentration for half-maximal inhibition (IC50) was 2.8 nM in data set [1]; 170 nM in data set [5]; 210 nM in the data set with HeLa [6]; 140 nM with A375 (human); 100 nM in data set [2]; 230 nM in data set [7]. In data set [4], this compound gave a half-life of 2.6 h.
The compound `Cc1nc2ccc(Cl)cn2c1-c1ccn(S(=O)(=O)c2cccc([N+](=O)[O-])c2)n1` gave a half-maximal inhibitory concentration (IC50) in data set [1] of 280 nM.
